Entries after “also recorded” stand apart in the source; their conditions may differ.
What was measured:
[1] = test system: MCF-10A mammary epithelial cell line; assay: Differential Nuclear Staining; assay type: cell-based, human; conditions: MCF-10A, 72 h exposure, DNS assay
[2] = Solubility in the cytotoxicity experiment; assay type: physicochemical; conditions: could not be examined at concentrations higher than 1 μM; crystals formed
[3] = test system: Jurkat acute T cell leukemia cell line; assay: Differential Nuclear Staining; assay type: cell-based, human; conditions: 48 h exposure, DNS assay
Outline: (§1)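 Cells grown in RPMI-1640 with 10% heat-inactivated FBS and penicillin/streptomycin at 37 °C, 5% CO2, then seeded at 10,000/well and left overnight. Test compound given at […] for 48 h, with untreated, 1% v/v DMSO and 1 mM H2O2 controls, at least three technical replicates. Hoechst plus PI (1 μg/mL final) added for the last 2 h. Wells imaged at 4X, live/dead percentages scored, and CC50 derived by linear interpolation.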

[4] = test system: MDA-MB-231 triple-negative breast cancer cell line; assay: Differential Nuclear Staining; assay type: cell-based, human
[5] = test system: CEM acute lymphoblastic leukemia cell line; assay: Differential Nuclear Staining; assay type: cell-based, human
Outline: as §1

[6] = Differential Nuclear Staining; assay type: cell-based, human; conditions: human, MCF-10A mammary epithelial cells
Jurkat cells [7] = assay: Cell cycle distribution analysis, NIM-DAPI; assay type: cell-based, human; conditions: 72 h
Jurkat cells [8] = assay: Reactive oxygen species; assay type: cell-based, human; conditions: 18 h, CC50 (4.36 μM) and 2x CC50 (8.72 μM) of 6h, H2O2 positive control, vs DMSO
Jurkat cells [9] = assay: Annexin V-FITC/PI apoptosis assay; assay type: cell-based, human; conditions: 24 h, CC50 (4.36 μM) and 2x CC50 (8.72 μM), vs vehicle control
Jurkat cells [10] = assay: Mitochondrial depolarization assay, MitoProbe JC-1; assay type: cell-based, human; conditions: 5 h; for Cells with depolarized mitochondria: solvent 20.9%
[11] = MDA-MB-231, 72 h exposure, DNS assay
[12] = 6h at CC25 (2.18 μM) and CC50 (4.36 μM), vs DMSO

Compound	CC50 at 72 h [6] [µM]	CC50 ([3]; Homo sapiens, 48 h) [µM]	CC50 ([4]; Homo sapiens, MDA-MB-231, 72 h) [µM]	CC50 ([5]; Homo sapiens, 48 h) [µM]	other results
O=C1Nc2ccccc2C1=Cc1cn(-c2ccccc2)nc1-c1ccccc1 [Compound 6a]					CC50 [1]: > 1 µM; Solubility (result in words) [2]: poor solubility; CC50 [3]: > 1 µM; CC50 [4, 11]: > 1 µM; CC50 ([5]; CEM, 48 h exposure, DNS assay): > 1 µM
Cc1ccc(-c2nn(-c3ccccc3)cc2C=C2C(=O)Nc3ccccc32)cc1 [Compound 6b, 3-((1-Phenyl-3-(p-tolyl)-1H-pyrazol-4-yl)methylene)indolin-2-one]	> 1	> 1	> 1	> 1	Solubility (result in words) [2]: poor solubility
O=C1Nc2ccccc2C1=Cc1cn(-c2ccccc2)nc1-c1ccc([N+](=O)[O-])cc1 [Compound 6c, 3-((3-(4-Nitrophenyl)-1-phenyl-1H-pyrazol-4-yl)methylene)indolin-2-one]	> 20	> 20	> 20	> 20	
COc1ccc(-c2nn(-c3ccccc3)cc2C=C2C(=O)Nc3ccccc32)cc1 [Compound 6d, 3-((3-(4-Methoxyphenyl)-1-phenyl-1H-pyrazol-4-yl)methylene)indolin-2-one]	> 1	> 1	> 1	> 1	Solubility (result in words) [2]: poor solubility
O=C1Nc2ccccc2C1=Cc1cn(-c2ccccc2)nc1-c1ccc(Cl)cc1 [Compound 6e, 3-((3-(4-Chlorophenyl)-1-phenyl-1H-pyrazol-4-yl)methylene)indolin-2-one]	> 20	> 20	> 20	> 20	
O=C1Nc2ccccc2C1=Cc1cn(-c2ccccc2)nc1-c1cc2ccccc2oc1=O [Compound 6f, 3-((3-(2-Oxo-2H-chromen-3-yl)-1-phenyl-1H-pyrazol-4-yl)methylene)indolin-2-one]	> 20	> 20	> 20	> 20	
Cc1ccc2c(c1)C(=Cc1cn(-c3ccccc3)nc1-c1ccccc1)C(=O)N2 [Compound 6g, 3-((1,3-diphenyl-1H-pyrazol-4-yl)methylene)-5-methylindolin-2-one]	13 ± 0.49	> 20	> 20	> 20	
Cc1ccc(-c2nn(-c3ccccc3)cc2C=C2C(=O)Nc3ccc(C)cc32)cc1 [Compound 6h, 5-methyl-3-((3-(1-phenyl)-3-(p-tolyl)-1H-pyrazol-4-yl)methylene)indolin-2-one]					CC50 [1]: 14.8 ± 1.48 µM; DNA fragmentation (sub G0/G1) (Jurkat cells [7]; [12]): moderate but significant increase in DNA fragmentation (sub G0/G1); also recorded: significant increase in DNA fragmentation (sub G0/G1; A); G0/G1 phase subpopulation (Jurkat cells [7]; [12]): significant cell cycle arrest was seen in the G0/G1 subpopulation; also recorded: cell cycle arrest in the G0/G1 diploid phase; G2/M (tetraploid) phase subpopulation (Jurkat cells [7]; [12]): small but also significant reduction in the G2/M (tetraploid) phase; also recorded: significant decrease in G2/M; ROS overproduction/accumulation (Jurkat cells [8]): does not activate ROS overproduction and/or accumulation; also recorded: does not cause ROS accumulation; Phosphatidylserine (PS) externalization / apoptosis (Jurkat cells [9]): induces a significant amount of PS externalization in a dose-response trend; also recorded: induced significant PS externalization; CC50 [3]: 4.36 ± 0.2 µM; CC50 [4, 11]: > 20 µM; Mitochondrial depolarization (result in words) (Jurkat cells [10]; CC50 and 2x CC50): does not cause mitochondrial depolarization; also recorded: No significant increase in cells with depolarized mitochondria; Cells with depolarized mitochondria (Jurkat cells [10]; at 2x CC50, untreated 13.2%): 18.7%; Cells with depolarized mitochondria (Jurkat cells [10]; at CC50, untreated 13.2%): 18.3%; CC50 ([5]; CEM, 48 h exposure, DNS assay): 7.14 ± 0.92 µM
COc1ccc(-c2nn(-c3ccccc3)cc2C=C2C(=O)Nc3ccc(C)cc32)cc1 [Compound 6i, 3-((3-(4-methoxyphenyl)-1-phenyl-1H-pyrazol-4-yl)methylene)-5-methylindolin-2-one]	9.37 ± 0.42	> 20	> 20	> 20	
Cc1ccc2c(c1)C(=Cc1cn(-c3ccccc3)nc1-c1ccc(Cl)cc1)C(=O)N2 [Compound 6j, 3-((3-(4-chlorophenyl)-1-phenyl-1H-pyrazol-4-yl)methylene)-5-methylindolin-2-one]	8.59 ± 0.31		> 20	7.66 ± 0.19	
Cc1ccc2c(c1)C(=Cc1cn(-c3ccccc3)nc1-c1cc3ccccc3oc1=O)C(=O)N2 [Compound 6k, 5-methyl-3-((3-(2-oxo-2H-chromen-3-yl)-1-phenyl-1H-pyrazol-4-yl)methylene)indolin-2-one]	> 20	> 20	> 20	> 20	
OO [Compound H2O2, H2O2, reference compound]					DNA fragmentation (sub G0/G1) (Jurkat cells [7]; [12]): moderate but significant increase in DNA fragmentation (sub G0/G1); ROS overproduction/accumulation (Jurkat cells [8]): displayed the highest amount of accumulated ROS
COc1cc([C@@H]2c3cc4c(cc3[C@@H](O[C@@H]3O[C@@H]5CO[C@@H](C)O[C@H]5[C@H](O)[C@H]3O)[C@H]3COC(=O)[C@H]23)OCO4)cc(OC)c1O [etoposide, reference compound]					DNA fragmentation (sub G0/G1) (Jurkat cells [7]; [12]): moderate but significant increase in DNA fragmentation (sub G0/G1); S hyperdiploid phase subpopulation (Jurkat cells [7]; control): significant arrest in the S hyperdiploid phase
